{
  "source": "ChEMBL document CHEMBL1123937",
  "about": "“(5Z)-7-(2,2-Dimethyl-4-phenyl-1,3-dioxan-cis-5-yl)heptenoi c acid: a specific thromboxane A2 receptor antagonist” (J Med Chem, 1987)",
  "key": {"[1]": {"target": "Thromboxane A2 receptor (Oryctolagus cuniculus)", "experiment": "Ability to inhibit U-46,619-induced contraction of isolated strips of rabbit thoracic aorta, which is the measure of thromboxane receptor antagonism", "details": "read-out: pA2 (converted)"}, "[2]": {"target": "T1, Thromboxane A2 receptor (Rattus norvegicus, UniProt P34978)", "T1 sequence (P34978 whole entry)": "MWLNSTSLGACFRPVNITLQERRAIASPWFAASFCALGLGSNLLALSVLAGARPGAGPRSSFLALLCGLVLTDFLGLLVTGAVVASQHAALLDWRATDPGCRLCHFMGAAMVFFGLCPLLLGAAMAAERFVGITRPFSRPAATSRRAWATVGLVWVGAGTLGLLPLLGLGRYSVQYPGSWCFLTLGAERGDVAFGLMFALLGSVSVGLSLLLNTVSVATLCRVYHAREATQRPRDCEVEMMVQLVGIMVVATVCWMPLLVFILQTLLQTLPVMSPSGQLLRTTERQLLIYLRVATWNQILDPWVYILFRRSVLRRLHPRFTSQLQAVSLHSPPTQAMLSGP", "experiment": "Ability to inhibit U-46,619-induced contraction of isolated strips of rat aorta, which is the measure of thromboxane receptor antagonism", "format": "functional", "details": "read-out: pA2 (converted)"}, "[3]": {"species": "Homo sapiens", "experiment": "Compound was tested for the concentration in human platelet -rich plasma that did not modify PGI-2 inhibition of ADP- induced aggregation.", "format": "functional"}, "[4]": {"species": "Homo sapiens", "experiment": "Ability to inhibit aggregate formation in human platelets induced by collagen", "format": "functional"}, "[5]": {"species": "Cavia porcellus", "experiment": "Compound was tested for the concentration that inhibited the bronchoconstriction induced by U 46619 for a period exceeding 2 h.", "format": "functional"}, "[6]": {"species": "Oryctolagus cuniculus", "experiment": "Compound was tested for the antagonist serotonin- and norepinephrine-induced contractions of rabbit aorta.", "format": "functional", "procedure,_shortened": "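Rabbit aortic strips contracted with serotonin or norepinephrine and tested in the presence of the antagonist at concentrations up to 2×10^-5 M.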"}, "[7]": {"species": "Cavia porcellus", "experiment": "Ability to inhibit relaxant effect of PGE-2 on guinea pig trachea was determined", "format": "functional", "details": "read-out: pA2 (converted)"}, "[8]": {"species": "Cavia porcellus", "experiment": "Inhibition of the response to PGE-2 in guinea pig ileum was determined", "format": "functional", "details": "read-out: pA2 (converted)"}, "[9]": {"species": "Oryctolagus cuniculus", "experiment": "Ability to inhibit the contractile effect of […] on rabbit aorta was determined", "format": "functional", "details": "read-out: pA2 (converted)"}, "[10]": {"target": "thromboxane A2 (TxA2) receptor (Cavia porcellus, UniProt A0A286Y4I8)", "experiment": "Ability to inhibit U-46,619-induced contraction of isolated strips of guinea pig tracheal chain, which is the measure of thromboxane receptor antagonism", "format": "functional", "details": "read-out: pA2 (converted)"}, "[11]": {"species": "Homo sapiens", "experiment": "Ability to inhibit aggregate formation in human platelets induced by arachidonic acid.", "format": "functional"}, "[12]": {"species": "Cavia porcellus", "experiment": "Ability to antagonise the actions of crude SRSA on guinea pig ileum was determined", "format": "functional", "details": "read-out: pA2 (converted)"}, "[13]": {"species": "Cavia porcellus", "experiment": "Ability to inhibit the contractile effect of PGF2-alpha on guinea pig trachea", "details": "read-out: pA2 (converted)"}, "[14]": {"species": "Rattus norvegicus", "experiment": "Inhibition of the response to […] in rat colon was determined", "format": "functional", "details": "read-out: pA2 (converted)"}, "[15]": {"species": "Oryctolagus cuniculus", "experiment": "Ability to inhibit the contractile effect of PGE-2 on rabbit aorta was determined", "format": "functional", "details": "read-out: pA2 (converted)"}, "[16]": {"species": "Cavia porcellus", "experiment": "Ability to inhibit the contractile effect of PGE-2 on guinea pig trachea", "format": "functional", "details": "read-out: pA2 (converted)"}, "[17]": {"species": "Rattus norvegicus", "experiment": "Ability to inhibit norepinephrine -induced contraction of isolated strips of rat aorta, […]", "format": "functional", "details": "read-out: pA2 (converted)"}, "[18]": {"species": "Rattus norvegicus", "experiment": "Ability to inhibit the contractile effect of PGD-2 on rat aorta was determined", "format": "functional", "details": "read-out: pA2 (converted)"}},
  "data": [
    {"smiles": "CC1(C)OC[C@H](C/C=C\\CCCC(=O)O)[C@@H](c2ccccc2)O1", "values": [
      {"measurement": "Kb", "setting": "[1]", "value": "> 20", "unit": "µM"}
    ]},
    {"smiles": "O=C(O)CCC/C=C\\C[C@@H]1COCO[C@@H]1c1ccccc1", "values": [
      {"measurement": "Kb", "setting": "[1]", "value": 0.501, "unit": "µM"}
    ]},
    {"smiles": "CC1(C)OC[C@@H](C/C=C\\CCCC(=O)O)[C@@H](c2ccccc2)O1", "values": [
      {"measurement": "Kb", "setting": "[2]", "value": 0.145, "unit": "µM"},
      {"measurement": "Concentration", "setting": "[3]", "value": 100, "unit": "µM"},
      {"measurement": "KB", "setting": "[4]", "value": "9.12e-06"},
      {"measurement": "Activity", "setting": "[5]", "value": 5, "unit": "mg/kg"},
      {"measurement": "Concentration", "setting": "[6]", "value": 20, "unit": "µM"},
      {"measurement": "Kb", "setting": "[7]", "value": "> 20", "unit": "µM"},
      {"measurement": "Kb", "setting": "[8]", "value": "> 20", "unit": "µM"},
      {"measurement": "Kb", "setting": "[9]", "value": 1.62, "unit": "µM"},
      {"measurement": "Kb", "setting": "[10]", "value": 0.263, "unit": "µM"},
      {"measurement": "KB", "setting": "[11]", "value": "1.42e-05"},
      {"measurement": "Kb", "setting": "[12]", "value": "> 20", "unit": "µM"},
      {"measurement": "Kb", "setting": "[13]", "value": 11.2, "unit": "µM"},
      {"measurement": "Kb", "setting": "[14]", "value": "> 20", "unit": "µM"},
      {"measurement": "Kb", "setting": "[15]", "value": 6.76, "unit": "µM"},
      {"measurement": "Kb", "setting": "[16]", "value": 10.5, "unit": "µM"},
      {"measurement": "Kb", "setting": "[17]", "value": "> 20", "unit": "µM"},
      {"measurement": "Kb", "setting": "[18]", "value": 1.95, "unit": "µM"},
      {"measurement": "Kb", "setting": "[1]", "value": 0.501, "unit": "µM"}
    ]},
    {"smiles": "O=C(O)CCC/C=C\\C[C@H]1COCO[C@@H]1c1ccccc1", "values": [
      {"measurement": "Kb", "setting": "[1]", "value": "> 20", "unit": "µM"}
    ]}
  ]
}
